Experimental data: ChEMBL document CHEMBL3272266, “Dibenzotropone- and dibenzosuberonecarboxylic acids with bronchodilator activity” (J Med Chem, 1979)
Calls of active or inactive are those of the source. The calls are words filed in the database; no cut-off is given here.

How the values were obtained:
Cavia porcellus [1] = assay: Bronchodilator activity in guinea pig assessed as protection against histamine aerosol-induced bronchoconstriction at 100 mg/kg, ip treated for 15 mins prior to histamine aerosol-challenge measured after 5 mins relative to control; type: functional; conditions: route intraperitoneal
Outline: (§1)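 Guinea pigs in groups of eight; a control group of eight is first confirmed to collapse. Compound given ip 15 min or orally 30 min before exposure to 0.04% aqueous histamine aerosol for 5 min. Percent protection = 100 × animals not collapsing during the 5-min exposure / total animals. Significance by chi-square with Yates correction against 66 control animals.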

Cavia porcellus [2] = assay: Bronchodilator activity in trachea and jugular vein cannulated guinea pig assessed as inhibition of histamine-induced response at 12.5 mg/kg, iv after 5 mins relative to control; type: functional
Outline: (§2)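 Cannulated guinea pigs given histamine phosphate 10 µg/kg iv in buffered saline. Test agent given 5 min later as the sodium salt in water via jugular cannula, one dose per animal, then histamine repeated 5 min after dosing. Percent inhibition = maximum pulmonary resistance after the agent versus before it.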

Cavia porcellus [3] = assay: Bronchodilator activity in trachea and jugular vein cannulated guinea pig assessed as inhibition of histamine-induced response at 25 mg/kg, iv after 5 mins relative to control; type: functional; outline: as §2
Cavia porcellus [4] = assay: Bronchodilator activity in trachea and jugular vein cannulated guinea pig assessed as inhibition of histamine-induced response at 6.25 mg/kg, iv after 5 mins relative to control; type: functional; outline: as §2
Cavia porcellus [5] = assay: Bronchodilator activity in trachea and jugular vein cannulated guinea pig assessed as inhibition of histamine-induced response at 3.175 mg/kg, iv after 5 mins relative to control; type: functional; outline: as §2
Cavia porcellus [6] = species on record: Cavia porcellus; assay: (§3) Bronchodilator activity in guinea pig trachea assessed as relaxation of tracheal smooth muscle at 0.5 to 5 ug/ml after 15 mins relative to aminophylline; type: functional
Outline: (§4)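 Guinea pig trachea cut into rings tied as a chain, in Krebs-Henseleit at 37 °C aerated with 5% CO2/95% O2, resting load 0.2–0.5 g, tone recorded isometrically after stabilization. Sodium salts in water, up to 5 µg/mL, 15-min exposure. Potency estimated against aminophylline by a three- or four-point assay from concentration–relaxation plots, one preparation per agent.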

Cavia porcellus [7] = assay: Bronchodilator activity in guinea pig assessed as protection against histamine aerosol-induced bronchoconstriction at 90 mg/kg, ip treated for 15 mins prior to histamine aerosol-challenge measured after 5 mins relative to control; type: functional; conditions: route intraperitoneal; outline: as §1
Cavia porcellus [8] = assay: Toxicity in trachea and jugular vein cannulated histamine-induced guinea pig assessed as severe airway constriction at 25 mg/kg, iv; type: organism-based; set-up: dose 25 mg/kg, route intravenous; conditions: in vivo
Outline: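 Guinea pigs cannulated in the jugular vein dosed iv with the sodium salt in water. Animals showing severe airway constriction after dosing were recorded and received no histamine challenge.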

Cavia porcellus [9] = assay: Bronchodilator activity in guinea pig assessed as protection against histamine aerosol-induced bronchoconstriction at 90 mg/kg, po treated for 30 mins prior to histamine aerosol-challenge measured after 5 mins; type: functional, organism-based; set-up: dose 90 mg/kg; outline: as §1
[10] = Bronchodilator activity in guinea pig trachea assessed as relaxation of tracheal smooth muscle at 0.125 to 0.5 ug/ml after 15 mins relative to aminophylline; type: functional, Cavia porcellus; outline: as §4
Cavia porcellus [11] = assay: Bronchodilator activity in guinea pig assessed as protection against histamine aerosol-induced bronchoconstriction at 50 mg/kg, ip treated for 15 mins prior to histamine aerosol-challenge measured after 5 mins relative to control; type: functional; conditions: route intraperitoneal
Cavia porcellus [12] = assay: Bronchodilator activity in guinea pig assessed as protection against histamine aerosol-induced bronchoconstriction at 75 mg/kg, ip treated for 15 mins prior to histamine aerosol-challenge measured after 5 mins relative to control; type: functional; conditions: route intraperitoneal
[13] = Bronchodilator activity in guinea pig trachea assessed as relaxation of tracheal smooth muscle at 0.05 to 0.5 ug/ml after 15 mins relative to aminophylline; type: functional, Cavia porcellus; outline: as §4
[14] = Bronchodilator activity in guinea pig trachea assessed as relaxation of tracheal smooth muscle at 0.005 to 5 ug/ml after 15 mins relative to aminophylline; type: functional, Cavia porcellus; outline: as §4
[15] = as §3; type: functional, Cavia porcellus; outline: as §4
Cavia porcellus [16] = assay: Bronchodilator activity in guinea pig assessed as protection against histamine aerosol-induced bronchoconstriction at 200 mg/kg, po treated for 30 mins prior to histamine aerosol-challenge measured after 5 mins; type: functional, organism-based; set-up: dose 200 mg/kg; outline: as §1

Row | Compound | Activity (Cavia porcellus [1]) | also measured
1 | O=C(O)c1ccc2c(c1)CCc1ccc(Br)cc1C2=O | 50% | –
2 | Cc1cccc2c1CCc1cc(C(=O)O)ccc1C2=O [listing 1 of 2 here] | – | inhibition in vivo at 12.5 mg/kg (Cavia porcellus [2]): 0%; inhibition in vivo at 25 mg/kg (Cavia porcellus [3]): 0%; inhibition in vivo at 6.25 mg/kg (Cavia porcellus [4]): 0%; inhibition in vivo at 3.175 mg/kg (Cavia porcellus [5]): 0%
3 | O=C(O)c1ccc2c(c1)CCc1ccccc1C2=O [listing 1 of 3 here] | – | Activity (Cavia porcellus [6]): inactive
4 | O=C(O)c1ccc2c(c1)CCc1c(Br)cccc1C2=O [listing 1 of 2 here] | – | Activity (Cavia porcellus [7]): 75%
5 | Cc1cccc2c1CCc1cc(C(=O)O)ccc1C2=O [listing 2 of 2 here] | 87.5% | –
6 | O=C([O-])c1ccc2c(c1)CCc1c(Cl)cccc1C2=O.[Na+] | – | inhibition in vivo at 12.5 mg/kg (Cavia porcellus [2]): 76%; Activity (Cavia porcellus [8]): Toxic
7 | O=C(O)c1ccc2c(c1)C(=O)c1cc(Br)ccc1CC2 | 62.5% | –
8 | CC(C)c1cccc2c1CCc1cc(C(=O)O)ccc1C2=O | 25% | Activity (Cavia porcellus [9]): inactive
9 | CC(C)c1ccc2c(c1)C(=O)c1ccc(C(=O)[O-])cc1CC2.[Na+] | – | fold change (FC) [10]: 10
10 | O=C(O)c1ccc2c(=O)c3cccc(F)c3ccc2c1 [listing 1 of 2 here] | – | inhibition in vivo at 12.5 mg/kg (Cavia porcellus [2]): 22%; inhibition in vivo at 25 mg/kg (Cavia porcellus [3]): 43%
11 | N#Cc1ccc2c(c1)C(=O)c1cc(C(=O)O)ccc1CC2 | 0% | –
12 | O=C([O-])c1ccc2c(c1)CCc1c(Cl)cc(Cl)cc1C2=O.[Na+] | – | inhibition in vivo at 12.5 mg/kg (Cavia porcellus [2]): 53%; Activity (Cavia porcellus [8]): Toxic
13 | O=C([O-])c1ccc2c(c1)CCc1ccc(Cl)cc1C2=O.[Na+] | – | inhibition in vivo at 12.5 mg/kg (Cavia porcellus [2]): 24%; inhibition in vivo at 6.25 mg/kg (Cavia porcellus [4]): 0%; Activity (Cavia porcellus [8]): Toxic
14 | Cn1c(=O)c2[nH]cnc2n(C)c1=O.Cn1c(=O)c2[nH]cnc2n(C)c1=O.NCCN [AMINOPHYLLINE] | 75% | Activity (Cavia porcellus [11]): 25%; Activity (Cavia porcellus [12]): 50%
15 | O=C(O)c1ccc2c(c1)C(=O)c1cc(Cl)ccc1CC2 | 25% | –
16 | O=C(O)c1ccc2ccc3ccccc3c(=O)c2c1 | 62.5% | –
17 | CC(C)Oc1ccc2c(c1)C(=O)c1cc(C(=O)O)ccc1CC2 | – | Activity (Cavia porcellus [11]): 0%
18 | CC(=O)c1ccc2c(c1)C(=O)c1cc(C(=O)[O-])ccc1CC2.[Na+] | – | fold change (FC) [13]: <1
19 | O=C(O)c1ccc2c(c1)C(=O)c1cccc(Br)c1CC2 | 0% | –
20 | O=C(O)c1ccc2c(c1)CCc1ccc(Cl)cc1C2=O | 0% | –
21 | CC(C)Oc1ccc2ccc3ccc(C(=O)O)cc3c(=O)c2c1 | 62.5% | –
22 | COc1ccc2c(c1)C(=O)c1cc(C(=O)O)ccc1CC2 | 50% | –

Row | Compound | Activity (Cavia porcellus [1]) | also measured
23 | Cc1ccc2c(c1)CCc1cc(C(=O)O)ccc1C2=O | 12.5% | –
24 | O=C(O)c1ccc2c(c1)C(=O)c1cc(O)ccc1CC2 | 12.5% | –
25 | CC(=O)c1ccc2c(c1)C(=O)c1ccc(C(=O)O)cc1CC2 | 25% | –
26 | O=C(O)c1ccc2c(c1)CCc1ccccc1C2=O [listing 2 of 3 here] | 62.5% | –
27 | O=C(O)c1ccc2c(=O)c3cccc(F)c3ccc2c1 [listing 2 of 2 here] | 25% | –
28 | O=C(O)c1cccc2c(=O)c3ccccc3ccc12 | 12.5% | –
29 | COc1ccc2c(c1)CCc1cc(C(=O)O)ccc1C2=O [listing 1 of 2 here] | 37.5% | –
30 | O=C(O)c1ccc2ccc3ccc(Cl)cc3c(=O)c2c1 | 0% | –
31 | O=C(O)c1ccc2ccc3ccc(Br)cc3c(=O)c2c1 | 12.5% | –
32 | O=C([O-])c1ccc2c(c1)C(=O)c1cc(Cl)ccc1CC2.[Na+] | – | fold change (FC) [14]: 25
33 | O=C(O)c1ccc2c(c1)C(=O)c1ccccc1CC2 | 0% | –
34 | O=C([O-])c1ccc2c(c1)CCc1ccc(Br)cc1C2=O.[Na+] | – | fold change (FC) [15]: 7
35 | Cc1ccc2c(c1)C(=O)c1ccc(C(=O)O)cc1CC2 | 62.5% | –
36 | O=C(O)c1ccc2c(c1)C(=O)c1ccc(Br)cc1CC2 | 0% | –
37 | O=C(O)c1ccc2c(c1)CCc1ccccc1C2=O [listing 3 of 3 here] | – | inhibition in vivo at 12.5 mg/kg (Cavia porcellus [2]): 0%; inhibition in vivo at 25 mg/kg (Cavia porcellus [3]): 11%
38 | O=C([O-])c1ccc2c(c1)C(=O)c1cc(Br)ccc1CC2.[Na+] | – | fold change (FC) [10]: 10; inhibition in vivo at 12.5 mg/kg (Cavia porcellus [2]): 0%; inhibition in vivo at 25 mg/kg (Cavia porcellus [3]): 61%
39 | O=C(O)c1ccc2c(c1)CCc1c(Cl)cccc1C2=O [listing 1 of 2 here] | 75% | –
40 | O=C(O)c1cccc2c1CCc1ccccc1C2=O | 0% | –
41 | O=C(O)c1ccc2c(c1)CCc1c(F)cccc1C2=O | 75% | –
42 | COc1ccc2c(c1)CCc1cc(C(=O)O)ccc1C2=O [listing 2 of 2 here] | – | inhibition in vivo at 25 mg/kg (Cavia porcellus [3]): 20%
43 | CC(C)Oc1ccc2c(c1)C(=O)c1cc(C(=O)[O-])ccc1CC2.[Na+] | – | fold change (FC) [13]: 0.5
44 | CC(C)c1ccc2c(c1)C(=O)c1cc(C(=O)[O-])ccc1CC2.[Na+] | – | fold change (FC) [15]: 5

Row | Compound | Activity (Cavia porcellus [1]) | also measured
45 | Cc1cc(C)c2c(c1)C(=O)c1cc(C(=O)O)ccc1CC2 | 37.5% | –
46 | O=C(O)c1ccc2c(=O)c3cccc(Br)c3ccc2c1 | 25% | –
47 | N#Cc1ccc2c(c1)CCc1ccc(C(=O)O)cc1C2=O | 12.5% | –
48 | CC(=O)c1ccc2ccc3ccc(C(=O)O)cc3c(=O)c2c1 | 37.5% | –
49 | Cc1ccc2c(c1)CCc1cc(C(=O)[O-])ccc1C2=O.[Na+] | – | inhibition in vivo at 12.5 mg/kg (Cavia porcellus [2]): 0%; Activity (Cavia porcellus [8]): Toxic
50 | O=C(O)c1ccc2c(c1)CCc1c(Cl)cccc1C2=O [listing 2 of 2 here] | – | Activity (Cavia porcellus [16]): inactive
51 | O=C(O)c1ccc2c(c1)CCc1c(Cl)cc(Cl)cc1C2=O | 50% | –
52 | CC(=O)c1ccc2c(c1)C(=O)c1cc(C(=O)O)ccc1CC2 | 62.5% | –
53 | O=C(O)c1cc2ccccc2c(=O)c2ccccc12 | 0% | –
54 | O=C(O)c1ccc2c(c1)CCc1cc(Br)ccc1C2=O | 25% | –
55 | O=C(O)c1ccc2c(=O)c3ccccc3ccc2c1 | 0% | –
56 | COc1ccc2c(c1)C(=O)c1ccc(C(=O)O)cc1CC2 [listing 1 of 2 here] | – | inhibition in vivo at 12.5 mg/kg (Cavia porcellus [2]): 13%; inhibition in vivo at 25 mg/kg (Cavia porcellus [3]): 68%
57 | N#Cc1ccc2c(c1)C(=O)c1cc(C(=O)[O-])ccc1CC2.[Na+] | – | fold change (FC) [13]: 5
58 | CC(C)c1ccc2c(c1)C(=O)c1ccc(C(=O)O)cc1CC2 | 62.5% | –
59 | COc1ccc2c(c1)C(=O)c1ccc(C(=O)O)cc1CC2 [listing 2 of 2 here] | 50% | –
60 | O=C(O)c1ccc2c(=O)c3cc(Cl)cc(Cl)c3ccc2c1 | 0% | –
61 | O=C(O)c1ccc2ccc3ccc(C(=O)O)cc3c(=O)c2c1 | 25% | –
62 | CC(C)c1ccc2c(c1)C(=O)c1cc(C(=O)O)ccc1CC2 | 25% | –
63 | O=C([O-])c1ccc2c(c1)C(=O)c1ccccc1CC2.[Na+] | – | fold change (FC) [13]: 7
64 | O=C(O)c1ccc2c(c1)C(=O)c1ccc(Cl)cc1CC2 | 25% | –
65 | O=C(O)c1ccc2c(c1)CCc1c(Br)cccc1C2=O [listing 2 of 2 here] | – | inhibition in vivo at 12.5 mg/kg (Cavia porcellus [2]): 46%; inhibition in vivo at 25 mg/kg (Cavia porcellus [3]): 77%; inhibition in vivo at 6.25 mg/kg (Cavia porcellus [4]): 0%
66 | CC(C)Oc1ccc2c(c1)C(=O)c1ccc(C(=O)O)cc1CC2 | 50% | –
